What was measured:
[1] = Clearance in infants of 0.6-2 yrs age at risk for fungal infection at 2.5 mg/kg, iv in 0.1 g/kg hydroxypropyl-beta-cyclodextrin administered as single dose; assay type: ADME, organism-based; parameters: dose 2.5 mg/kg, route intravenous; settings: human, in vivo
How it was run: (§1)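 Single 1-h IV infusion. Plasma sampled from the contralateral limb predose and at 1–120 h (>2 y) or 1–96 h (<2 y). Itraconazole was extracted with internal standard and quantified by C18 HPLC with UV 263 nm detection, linear range 2–2,000 ng/ml. Noncompartmental analysis: Cmax by inspection, AUC0-24 by trapezoidal rule, AUC extrapolated via λz, CL and Vz from AUC0-∞.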

[2] = Clearance in adolescents of >12-16 yrs age at risk for fungal infection at 2.5 mg/kg, iv in 0.1 g/kg hydroxypropyl-beta-cyclodextrin administered as single dose; assay type: ADME, organism-based; parameters: dose 2.5 mg/kg, route intravenous; settings: human, in vivo; how it was run: as §1
[3] = Cmax in infants of 0.6-2 yrs age at risk for fungal infection at 2.5 mg/kg, iv in 0.1 g/kg hydroxypropyl-beta-cyclodextrin administered as single dose; assay type: ADME, organism-based; parameters: dose 2.5 mg/kg, route intravenous; settings: human, in vivo; how it was run: as §1
[4] = Apparent volume of distribution in children of >6-12 yrs age at risk for fungal infection at 2.5 mg/kg, iv in 0.1 g/kg hydroxypropyl-beta-cyclodextrin administered as single dose; assay type: ADME, organism-based; parameters: dose 2.5 mg/kg, route intravenous; settings: human, in vivo; how it was run: as §1
[5] = Clearance in human at risk for fungal infection at 2.5 mg/kg, iv in 0.1 g/kg hydroxypropyl-beta-cyclodextrin administered as single dose; assay type: ADME, organism-based; parameters: dose 2.5 mg/kg, route intravenous; settings: in vivo; how it was run: as §1
Homo sapiens [6] = test: AUC (0 to 24 hrs) in children of >2-6 yrs age at risk for fungal infection at 2.5 mg/kg, iv in 0.1 g/kg hydroxypropyl-beta-cyclodextrin administered as single dose; assay type: ADME, organism-based, Plasma; parameters: time < 24 hr, dose 2.5 mg/kg, route intravenous; settings: in vivo; how it was run: as §1
Homo sapiens [7] = test: Tmax in children of >2-6 yrs age at risk for fungal infection assessed as hydroxyitraconazole level at 2.5 mg/kg, iv in 0.1 g/kg hydroxypropyl-beta-cyclodextrin administered as single dose; assay type: ADME, organism-based; parameters: dose 2.5 mg/kg, route intravenous; settings: in vivo
How it was run: (§2)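 Single 1-h constant-rate IV infusion. Venous plasma sampled predose and to 120 h (>2 y) or 96 h (<2 y), then stored at –20°C. Hydroxyitraconazole was measured by borate/isoamylalcohol-heptane extraction, HCl back-extraction, C18 HPLC and UV 263 nm, with a linear range of 5–5,000 ng/ml. Noncompartmental analysis: Cmax and tmax by inspection, AUC0-24 by trapezoidal rule.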

Homo sapiens [8] = test: Tmax in adolescents of >12-16 yrs age at risk for fungal infection assessed as hydroxyitraconazole level at 2.5 mg/kg, iv in 0.1 g/kg hydroxypropyl-beta-cyclodextrin administered as single dose; assay type: ADME, organism-based; parameters: dose 2.5 mg/kg, route intravenous; settings: in vivo; how it was run: as §2
Homo sapiens [9] = test: Cmax in infants of 0.6-2 yrs age at risk for fungal infection assessed as hydroxyitraconazole level at 2.5 mg/kg, iv in 0.1 g/kg hydroxypropyl-beta-cyclodextrin administered as single dose; assay type: ADME, organism-based; parameters: dose 2.5 mg/kg, route intravenous; settings: in vivo
How it was run: (§3)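 Single constant-rate IV infusion over 1 h. Heparinised venous plasma was drawn predose and at 1–120 h (>2 yr) or 1–96 h (<2 yr, randomised to the itraconazole/metabolite arm), then stored at –20°C. Analysis used borate-buffered liquid-liquid extraction with internal standard, C18 HPLC and UV detection at 263 nm, linear 5–5,000 ng/ml. Individual Cmax was read by visual inspection, noncompartmental.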

Homo sapiens [10] = test: Tmax in human at risk for fungal infection assessed as hydroxyitraconazole level at 2.5 mg/kg, iv in 0.1 g/kg hydroxypropyl-beta-cyclodextrin administered as single dose; assay type: ADME, organism-based; parameters: dose 2.5 mg/kg, route intravenous; settings: in vivo; how it was run: as §2
Homo sapiens [11] = test: Cmax in children of >6-12 yrs age at risk for fungal infection assessed as hydroxyitraconazole level at 2.5 mg/kg, iv in 0.1 g/kg hydroxypropyl-beta-cyclodextrin administered as single dose; assay type: ADME, organism-based; parameters: dose 2.5 mg/kg, route intravenous; settings: in vivo; how it was run: as §3
[12] = Half life in adolescents of >12-16 yrs age at risk for fungal infection at 2.5 mg/kg, iv in 0.1 g/kg hydroxypropyl-beta-cyclodextrin administered as single dose; assay type: ADME, organism-based; parameters: dose 2.5 mg/kg, route intravenous; settings: human, in vivo; how it was run: as §1
[13] = Half life in children of >6-12 yrs age at risk for fungal infection at 2.5 mg/kg, iv in 0.1 g/kg hydroxypropyl-beta-cyclodextrin administered as single dose; assay type: ADME, organism-based; parameters: dose 2.5 mg/kg, route intravenous; settings: human, in vivo; how it was run: as §1
Homo sapiens [14] = test: Tmax in children of >6-12 yrs age at risk for fungal infection assessed as hydroxyitraconazole level at 2.5 mg/kg, iv in 0.1 g/kg hydroxypropyl-beta-cyclodextrin administered as single dose; assay type: ADME, organism-based; parameters: dose 2.5 mg/kg, route intravenous; settings: in vivo; how it was run: as §2
[15] = Apparent volume of distribution in children of >2-6 yrs age at risk for fungal infection at 2.5 mg/kg, iv in 0.1 g/kg hydroxypropyl-beta-cyclodextrin administered as single dose; assay type: ADME, organism-based; parameters: dose 2.5 mg/kg, route intravenous; settings: human, in vivo; how it was run: as §1
Homo sapiens [16] = test: AUC (0 to 24 hrs) in human at risk for fungal infection assessed as hydroxyitraconazole level at 2.5 mg/kg, iv in 0.1 g/kg hydroxypropyl-beta-cyclodextrin administered as single dose; assay type: ADME, organism-based, Plasma; parameters: time < 24 hr, dose 2.5 mg/kg, route intravenous; settings: in vivo; how it was run: as §2
Homo sapiens [17] = test: AUC (0 to 24 hrs) in children of >2-6 yrs age at risk for fungal infection assessed as hydroxyitraconazole level at 2.5 mg/kg, iv in 0.1 g/kg hydroxypropyl-beta-cyclodextrin administered as single dose; assay type: ADME, organism-based, Plasma; parameters: time < 24 hr, dose 2.5 mg/kg, route intravenous; settings: in vivo; how it was run: as §2
[18] = AUC (0 to 24 hrs) in human at risk for fungal infection at 2.5 mg/kg, iv in 0.1 g/kg hydroxypropyl-beta-cyclodextrin administered as single dose; assay type: ADME, organism-based; parameters: time < 24 hr, dose 2.5 mg/kg, route intravenous; settings: plasma; how it was run: as §1
Homo sapiens [19] = test: Half life in children of >6-12 yrs age at risk for fungal infection assessed as hydroxyitraconazole level at 2.5 mg/kg, iv in 0.1 g/kg hydroxypropyl-beta-cyclodextrin administered as single dose; assay type: ADME, organism-based; parameters: dose 2.5 mg/kg, route intravenous; settings: in vivo; how it was run: as §2
[20] = Apparent volume of distribution in adolescents of >12-16 yrs age at risk for fungal infection at 2.5 mg/kg, iv in 0.1 g/kg hydroxypropyl-beta-cyclodextrin administered as single dose; assay type: ADME, organism-based; parameters: dose 2.5 mg/kg, route intravenous; settings: human, in vivo; how it was run: as §1
[21] = Half life in infants of 0.6-2 yrs age at risk for fungal infection at 2.5 mg/kg, iv in 0.1 g/kg hydroxypropyl-beta-cyclodextrin administered as single dose; assay type: ADME, organism-based; parameters: dose 2.5 mg/kg, route intravenous; settings: human, in vivo; how it was run: as §1
[22] = Half life in human at risk for fungal infection at 2.5 mg/kg, iv in 0.1 g/kg hydroxypropyl-beta-cyclodextrin administered as single dose; assay type: ADME, organism-based; parameters: dose 2.5 mg/kg, route intravenous; settings: in vivo; how it was run: as §1
Homo sapiens [23] = test: Half life in adolescents of >12-16 yrs age at risk for fungal infection assessed as hydroxyitraconazole level at 2.5 mg/kg, iv in 0.1 g/kg hydroxypropyl-beta-cyclodextrin administered as single dose; assay type: ADME, organism-based; parameters: dose 2.5 mg/kg, route intravenous; settings: in vivo; how it was run: as §2

clearance [1]: 19.1 mL/min/kg | clearance [2]: 12.9 mL/min/kg | Cmax [3]: 827 ng/mL | Vd [4]: 13.9 L/kg | clearance [5]: 11.7 mL/min/kg | AUC (Homo sapiens [6]): 9510 ng·h/mL | Tmax (Homo sapiens [7]): 2.9 h | Tmax (Homo sapiens [8]): 1.2 h | Cmax (Homo sapiens [9]): 265 ng/mL | Tmax (Homo sapiens [10]): 2.2 h | Cmax (Homo sapiens [11]): 277 ng/mL | half-life [12]: 29 h | half-life [13]: 17.2 h | Tmax (Homo sapiens [14]): 1.7 h | Vd [15]: 8.3 L/kg | AUC (Homo sapiens [16]): 3811 ng·h/mL | AUC (Homo sapiens [17]): 4249 ng·h/mL | AUC(0-t) at 24 h [18]: 4920 ng·h/mL | t1/2 (Homo sapiens [19]): 14.3 h | Vd [20]: 28.5 L/kg | half-life [21]: 13.3 h | half-life [22]: 20.2 h | t1/2 (Homo sapiens [23]): 12.3 h
SMILES: CCC(C)n1ncn(-c2ccc(N3CCN(c4ccc(OCC5COC(Cn6cncn6)(c6ccc(Cl)cc6Cl)O5)cc4)CC3)cc2)c1=O (stereo not drawn) [ITRACONAZOLE]
